Compound activity from PubChem.
An excerpt weighted towards active compounds, which were near 0.86% of everything screened.
S100A4 MyoIIA: blocks human S100A4 binding to myosin IIA peptide; S100A4/TAMRA-MyoIIA peptide fluorescence polarization; inhibition, % at 10.7 µM; hit rate 0.14% among 360,000; AID 652163;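 active = mean inhibition of at least 70% across replicates, with every replicate also reaching that level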
Target sequence (P26447 whole entry, looked up): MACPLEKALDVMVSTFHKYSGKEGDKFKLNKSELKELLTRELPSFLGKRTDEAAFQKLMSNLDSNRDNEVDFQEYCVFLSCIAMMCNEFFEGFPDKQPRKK
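Material: S100A4 monomer protein | Medium: HEPES pH 7.2 with CaCl2, KCl, NaCl, DTT, Triton | Reagent: Labelled myosin peptide probe, 5 nM | Doses: One dose per compound | Times: 5 min incubation before reading | Benchmarks: Neutral control DMSO, positive control TFP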
ERAP1 inh: ERAP1 (human) enzyme inhibition. Q9NZ08. recombinant ERAP1, Leu-AMC fluorescence, 60 min. inhibition, % at 10.7 µM. hit rate 0.15% among 340,000. AID 652197;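 active = mean replicate inhibition of at least 30%, or all replicates individually reaching that 30% level; inactive = mean below 30% and not every replicate reaching it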
AF4-AF9 inh: MLL-AF4/AF9 protein interaction inhibition; AlphaScreen, biotin-AF4 peptide binding to FLAG-AF9; inhibition, % at 10 µM; hit rate 0.47% among 350,000; AID 651704;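 active = every replicate reaching a set inhibition limit, whatever the replicate mean, cut at about 25% in these data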
miR-122 sensor: blocks miR-122 activity in Huh7 sensor cells. Huh7 miR-122 Renilla luciferase sensor, 48 h; neutral wells = 0, positive control = 100. activation (reporter increase), % at 12.5 µM. hit rate 0.3% among 340,000. AID 602342;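 active = mean replicate activation score at least 90 and every replicate individually at or above 90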;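 also: higher luciferase means less miR-122 activity so hits act as miR-122 inhibitors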
Rtt109 Vps75: blocks Candida albicans Rtt109/Vps75 acetyltransferase activity; Q5AAJ8; purified Rtt109/Vps75, ThioGlo CoA-SH fluorescence, 4 h; inhibition, % at 34.9 µM; hit rate 0.16% among 330,000;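 active = inhibition of at least 50% in every replicate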
Target sequence (Q5AAJ8 whole entry, looked up): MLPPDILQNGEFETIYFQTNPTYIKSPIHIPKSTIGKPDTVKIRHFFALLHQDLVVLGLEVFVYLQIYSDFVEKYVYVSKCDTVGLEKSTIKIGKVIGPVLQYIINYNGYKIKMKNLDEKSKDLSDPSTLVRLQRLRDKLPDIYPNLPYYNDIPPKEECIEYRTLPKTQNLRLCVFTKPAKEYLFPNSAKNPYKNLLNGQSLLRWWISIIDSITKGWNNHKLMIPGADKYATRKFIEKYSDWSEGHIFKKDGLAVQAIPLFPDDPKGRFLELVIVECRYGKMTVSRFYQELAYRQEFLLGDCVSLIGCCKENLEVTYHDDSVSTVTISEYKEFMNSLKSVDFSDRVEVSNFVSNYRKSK
Alpha interfer: AlphaScreen signal interference counter-screen hit. hit rate 45% among 530. signal luminescence. AC50, µM (highest dose often 12 µM). shares compounds with AF4-AF9 inh; cut-off not given, nearly all actives have AC50 up to about 14 µM
Hits are given with their value; n = inactive; x = no result shown; ! = not active in a repeat.

SMILES	S100A4 MyoIIA	ERAP1 inh	AF4-AF9 inh	miR-122 sensor	Rtt109 Vps75	Alpha interfer
CCC(=O)N[C@H]1CC[C@@H](CCNC(=O)Nc2ccc(C(F)(F)F)cc2)O[C@@H]1CO	n	n	n	n	x	x
O=C(C[C@H]1CC[C@@H]2[C@H](COC[C@@H](O)CN2S(=O)(=O)c2ccc(F)cc2)O1)NCC1CCCCC1	n	n	34	n	x	n
c1ccc(N=Nc2ccc3cccccc2-3)cc1	n	n	77	x	n	1µM
COc1cccc(-c2ccc3c(c2)[C@H]2[C@H](CCN2C(=O)C2CCCCC2)[C@@H](CO)N3)c1	n	n	40	x	x	n
CCN(CC)CCC(c1ccc(N(C)C)cc1)c1c(OC)cc(OC)c2c(-c3ccccc3)cc(=O)oc12 (stereo unspecified)	n	n	51	n	n	4.8µM
C[C@@H]1CN([C@H](C)CO)C(=O)c2cc(NC(=O)CCC(F)(F)F)ccc2O[C@@H]1CN(C)CC1CCCCC1	n	n	n	n	x	x
CCCC#Cc1ccc2c(c1)O[C@@H](CN(C)C(=O)C1CC1)[C@H](C)CN([C@H](C)CO)S2(=O)=O	n	n	n	n	x	x
C#CCOCCOCCOCCNc1nc(N2CCN(C(=O)[C@H](CCCCN)n3cc([C@@H](N)CC(N)=O)nn3)CC2)nc(N2CCN(C(=O)[C@H](CCCCN)n3cc([C@@H](N)CC(N)=O)nn3)CC2)n1	n	n	37	n	n	n
C#CCOCCOCCOCCNc1nc(N2CCN(C(=O)[C@H](CCCCN)n3cc(CCCC)nn3)CC2)nc(N2CCN(C(=O)[C@H](CCCCN)n3cc(CCCC)nn3)CC2)n1	n	n	26	n	n	n
CC(=O)N(C)C[C@@H]1Oc2ncc(-c3ccc(C(=O)N(C)C)cc3)cc2C(=O)N([C@@H](C)CO)C[C@H]1C	n	n	n	n	x	x
CN(C)c1ccnc2c[cH-]cc12.[Fe].c1ccc(-[c-]2[c-](-c3ccccc3)[c-](-c3ccccc3)[c-](-c3ccccc3)[c-]2-c2ccccc2)cc1 (stereo unspecified)	n	n	29!	n	n	n
FC(F)(F)c1nc2ccccc2n2c(-c3ccc(Cl)cc3Cl)nnc12	x	x	x	n	n	x
COc1ccc(S(=O)(=O)N(C)C[C@H]2OCCCC[C@H](C)Oc3ccc(NC(=O)Nc4ccc5c(c4)OCO5)cc3C(=O)N([C@H](C)CO)C[C@H]2C)cc1	n	n	n	n	x	x
CCCCNS(=O)(=O)c1ccc2nc(-c3cccnc3)cc(C(=O)NC3CC3)c2c1	n	n	n	n	n	x
CCN(CC)CCSc1nc2ccccc2c(=S)n1-c1ccccc1	n	n	34	x	x	n
CN(C)CCCN(C(=O)c1ccc(Cl)s1)c1nc2cc3c(cc2s1)OCO3	n	n	n	n	n	x
COc1ccc2c3c([nH]c2c1)[C@H](CO)N(C(=O)C1CCCC1)CC31CCN(Cc2nccs2)CC1	n	n	n	x	x	x
CCC1CCCCN1C(=S)NN=C(C)c1ccccn1 (stereo unspecified)	n	n	37	x	x	7.4µM
Cc1cc2cc(CNS(=O)(=O)c3ccc4ccccc4c3)ccc2n1C	n	n	n	x	n	x
Cc1noc(C)c1S(=O)(=O)Nc1ccc2c(c1)C(=O)N([C@@H](C)CO)C[C@@H](C)[C@H](CN(C)S(=O)(=O)c1cn(C)cn1)OCCCC[C@H](C)O2	n	n	n	n	x	x
COc1cc(OC)c2c(-c3ccccc3)cc(=O)oc2c1C(CCN1CCCC1)c1ccc2c(c1)OCO2 (stereo unspecified)	n	n	29	n	n	n
COc1ccc(S(=O)(=O)N(C)C[C@H]2Oc3c(NC(=O)Nc4ccc(C(F)(F)F)cc4)cccc3C(=O)N([C@@H](C)CO)C[C@@H]2C)cc1	n	n	n	n	x	x
Cc1cccc(N2CCN(C(=O)CCC(=O)N3CC(C)Oc4ccccc43)CC2)c1C (stereo unspecified)	n	n	n	n	n	x
Clc1ccc(-c2[nH]ncc2N=Nc2ccccc2)cc1	n	n	n	x	n	x
COc1ccc(C#Cc2ccc3c(c2)[C@H]2[C@H](CCN2C(=O)c2ccncc2)[C@@H](CO)N3)cc1	n	n	34	x	x	13µM
SMILES	S100A4 MyoIIA	ERAP1 inh	AF4-AF9 inh	miR-122 sensor	Rtt109 Vps75	Alpha interfer
CCN1C(=O)/C(=C\C(=O)c2cccs2)c2cc(Br)ccc21	n	n	37	x	n	n
CCn1c2c(c(C)cc1=O)C(=O)CC(C)(C)C2	x	x	x	x	n	x
CCc1ccccc1NC(=O)CN(C)S(=O)(=O)c1ccc(-c2ccc(=O)[nH]n2)s1	n	n	n	n	n	x
CCN1CCCc2cc(CN(CCN3CCOCC3)C(=S)Nc3cccc(C)c3)ccc21	n	n	37	n	n	n
C#CCOCCOCCOCCNc1nc(N2CCN(C(=O)[C@H](CCCN=C(N)N)n3cc(C(N)[C@@H](C)CC)nn3)CC2)nc(N2CCN(C(=O)[C@H](CCCCN)n3cc([C@@H](N)[C@H](C)CC)nn3)CC2)n1 (stereo partly specified)	n	n	46	n	54	n
COc1ccc(OC)c(N2CC(O)=C(c3nc4ccccc4s3)C2=N)c1	x	x	x	n	n	x
COc1ccc(C#Cc2ccc3c(c2)[C@H]2[C@H](CCN2C(=O)c2ccncc2)[C@H](CO)N3)cc1	x	x	x	n	x	x
C[C@@H]1CN([C@@H](C)CO)S(=O)(=O)c2ccc(C#C[C@@H](C)O)cc2O[C@@H]1CN(C)C(=O)C1CC1	n	n	n	n	x	x
Fc1ccc([C@@H]2CCNC[C@H]2COc2ccc3c(c2)OCO3)cc1	n	n	34	n	n	n
O=C(CNCc1cccs1)Nc1ccc(N2CCCCCC2)cc1	n	n	42	x	n	13µM
Cc1ccn2c(Nc3ccc4c(c3)OCO4)c(-c3ccccn3)nc2c1	n	n	32	n	n	9.3µM
Cn1ccc2c(N3CCCCCC3)cc3c(c21)C1CCC3C1 (stereo unspecified)	n	n	31	n	x	n
CN(C)CC(=O)Nc1ccc2c(c1)[C@H]1C[C@H](CC(=O)NCc3cc(F)ccc3F)O[C@H](CO)[C@H]1O2	n	n	n	n	x	x
COc1cc(OC)c2c(-c3ccccc3)cc(=O)oc2c1C(CCN1CCCC(C)C1)c1ccc(N(C)C)cc1 (stereo unspecified)	n	n	67	n	n	3µM
CCCNC(=O)N1[C@@H]2CN(C(=O)c3ccccc3)c3ccccc3[C@@H]2[C@@H]1CO	x	x	x	n	x	x
Cc1c(N=C2C=CC(=O)c3ccccc32)c(=O)n(-c2ccccc2)n1C	n	n	35	x	n	n
O=C(CN1CCCC1)N/N=C/c1c(O)ccc2ccccc12	n	n	38	n	n	5.7µM
O=C(C[C@H]1C=C[C@@H](NC(=O)c2ccncc2)[C@@H](CO)O1)Nc1ccccc1	n	n	n	x	x	x
